Among the data in ChEMBL document CHEMBL1124662, “Antiinflammatory activity of a series of substituted 2,3-dihydro-6-hydroxypyrimido[2,1-f]purine-4,8(1H,9H)-diones” (J Med Chem, 1989) are inhibition in vivo, ED50 and IC50 values, retold here.

The structures appear in SMILES notation. pIC50: −log10 of the molar value.

For assay [1], the system named is Rattus norvegicus. Nature of the assay: Antiinflammatory activity against reverse passive Arthus reaction-synovitis in rat at dose of 50 mg/kg per orally. The class given is functional. Particulars: po. Put shortly:
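Lewis rats dosed orally with drug or placebo 1 h before iv bovine serum albumin in saline, then 0.54 mg rabbit anti-BSA antibody intraarticular in one knee, saline in the other, under light anesthesia. Second oral dose at 3 h; the dose used is the total given before and after induction.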

Assay [2] concerns Rattus norvegicus. Briefly: Prophylactic antiinflammatory activity against adjuvant arthritic rat at dose of 50 mg/kg in noninjected 1 degree paw. The assay is classed as functional. Put shortly:
(§1)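 Heat-killed Mycobacterium tuberculosis ground and homogenized in paraffin oil (6 mg/mL); 0.1 mL injected into left hind paw. Drug dosed 1 h before challenge, then daily for 21 consecutive days; controls received methylcellulose. Both hind paw volumes measured by plethysmograph immediately and on day 21; % inhibition of Δ paw volume.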

Assay [3] deals with Rattus norvegicus. Briefly: Prophylactic antiinflammatory activity against adjuvant arthritic rat at dose of 50 mg/kg in noninjected 2 degree paw. The class given is functional. In short, it runs like this:
as §1

Assay [4] has as its system Rattus norvegicus. Nature of the assay: Prophylactic oral administration in adjuvant arthritic rat model at 25 mg/kg in noninjected 2 degree paw. The class given is functional. In short, it runs like this: as §1
The nature of assay [5]: Therapeutic oral administration in adjuvant arthritic rat model at 25 mg/kg in noninjected 2 degree paw. The class given is ADME, organism-based. The arrangement: dose 25 mg/kg, route oral. In short, it runs like this: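 Adjuvant arthritis (heat-killed M. tuberculosis in paraffin oil, 6 mg/mL, 0.1 mL into left hind paw) left to develop 7 days before first oral dose; treatment continued 35 days. Controls given methylcellulose; hind paw volumes measured by plethysmograph as Δ paw volume; % inhibition.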

Assay [6] deals with Rattus norvegicus. Nature of the assay: Prophylactic anti-inflammatory activity in adjuvant arthritic rat at 12.5 mg/kg in noninjected 1 degree paw. The assay is classed as functional. In short, it runs like this:
as §1

The test system of assay [7] is Rattus norvegicus. Nature of the assay: Prophylactic anti-inflammatory activity in adjuvant arthritic rat at 12.5 mg/kg in noninjected 2 degree paw. The assay is classed as functional. In short, it runs like this: as §1
Assay [8] deals with Rattus norvegicus. Briefly: Prophylactic antiinflammatory activity against adjuvant arthritic rat at dose of 25 mg/kg in noninjected 1 degree paw. The assay is classed as functional. In short, it runs like this:
as §1

Assay [9] deals with Rattus norvegicus. Briefly: Prophylactic antiinflammatory activity against adjuvant arthritic rat at dose of 25 mg/kg in noninjected 2 degree paw. The assay is classed as functional. Put shortly: as §1
For assay [10], the system named is Rattus norvegicus. Briefly: Prophylactic anti-inflammatory activity in adjuvant arthritic rat at 6.25 mg/kg in noninjected 1 degree paw. The assay is classed as functional. In short, it runs like this: as §1
The test system of assay [11] is Rattus norvegicus. Nature of the assay: Prophylactic anti-inflammatory activity in adjuvant arthritic rat at 6.25 mg/kg in noninjected 2 degree paw. The assay is classed as functional. In short, it runs like this: as §1
The test system of assay [12] is Rattus norvegicus. Briefly: Prophylactic anti-inflammatory activity in adjuvant arthritic rat at 25 mg/kg in noninjected 1 degree paw. The class given is functional. Put shortly: as §1
For assay [13], the system named is Rattus norvegicus. Briefly: Prophylactic anti-inflammatory activity in adjuvant arthritic rat at 25 mg/kg in noninjected 2 degree paw. The class given is functional. Put shortly:
as §1

The test system of assay [14] is Rattus norvegicus. Nature of the assay: Prophylactic anti-inflammatory activity in adjuvant arthritic rat at 50 mg/kg in noninjected 1 degree paw. The class given is functional. In short, it runs like this: as §1
Assay [15] relates to Rattus norvegicus. Briefly: Prophylactic anti-inflammatory activity adjuvant arthritic rat at 50 mg/kg in noninjected 2 degree paw. The assay is classed as functional. In short, it runs like this:
as §1

A short description of assay [16]: Inhibition of guinea pig Phosphodiesterase. The arrangement: species or system Cavia porcellus.
In assay [17] the test system is Rattus norvegicus. Nature of the assay: Prophylactic anti-inflammatory activity in adjuvant arthritic rat at 45 mg/kg in noninjected 1 degree paw. The class given is functional. In short, it runs like this:
as §1

Assay [18] deals with Rattus norvegicus. Nature of the assay: Prophylactic anti-inflammatory activity in adjuvant arthritic rat at 45 mg/kg in noninjected 2 degree paw. The class given is functional. Put shortly:
as §1

A word on the inhibition in vivo: it is the drop in the measured response relative to a control, in per cent. As to `CN1CN(C)c2nc3n(Cc4ccccc4)c(=O)/c(=C\O)c(=O)n3c2C1=O`, the results for the inhibition in vivo at 50 mg/kg in assay [1], in assay [2] and in assay [3] were 34%, 6% and 32%, respectively.

Broadly, the ED50 is the dose at which the effect has come halfway, by size or by number of responders. For the molecule `C/C(=C/Cc1c(O)n(Cc2ccccc2)c2nc3c(n2c1=O)C(=O)N(C)CN3C)C(F)(F)F`, the ED50 was 8.8 mg/kg in [4] and 4 mg/kg in assay [5]. In assay [1], the inhibition in vivo at 50 mg/kg was determined as 25%. Also, the inhibition in vivo at 12.5 mg/kg in [6] was found to be 47%; in assay [7] it was 64%. For the same molecule, the values for the inhibition in vivo at 25 mg/kg in assay [8] and in assay [9] were 45% and 74%, respectively. In addition, the inhibition in vivo at 6.25 mg/kg in assay [10] was determined as 33%; in assay [11] it was 60%.

With `CC(C)=CCc1c(O)n(Cc2ccc(F)cc2)c2nc3c(n2c1=O)C(=O)N(C)CN3C`, in assay [5], the ED50 was found to be 7.6 mg/kg. The inhibition in vivo at 50 mg/kg in assay [1] was 18%. The inhibition in vivo at 25 mg/kg in assay [12] worked out at 24%; in assay [9] it was 49%.

`C/C=C/Cc1c(O)n(Cc2ccccc2)c2nc3c(n2c1=O)C(=O)N(C)CN3C`: the results for the inhibition in vivo at 50 mg/kg in [1], in [2] and in [3] were 0%, 44% and 71%, respectively. For the same molecule, the inhibition in vivo at 12.5 mg/kg in assay [6] was 20%. The inhibition in vivo at 25 mg/kg in [8] came out at 24%; in [9], 40%.

For the molecule `CN(C)/C=c1\c(=O)n(Cc2ccccc2)c2nc3c(n2c1=O)C(=O)N(C)CN3C`, in assay [1], the inhibition in vivo at 50 mg/kg came to 27%.

Take `CCCc1c(O)n(Cc2ccc(F)cc2)c2nc3c(n2c1=O)C(=O)N(C)CN3C`: the inhibition in vivo at 50 mg/kg in assay [1] was determined as 0%. Further, the inhibition in vivo at 25 mg/kg came out at 0% in assay [8] and 56% in assay [9].

With `CN1CN(C)c2nc3n(Cc4ccccc4)c(O)c(C(=O)Nc4ccccc4)c(=O)n3c2C1=O`, the figures for the inhibition in vivo at 50 mg/kg in assay [2] and in [3] were -21% and 23%, respectively.

Regarding `C=CCc1c(O)n(Cc2ccc(F)cc2)c2nc3c(n2c1=O)C(=O)N(C)CN3C`, the values for the inhibition in vivo at 50 mg/kg in assay [1], in assay [2] and in [3] were 40%, 10% and 49%, respectively.

In the case of `CCCc1c(O)n(Cc2cccs2)c2nc3c(n2c1=O)C(=O)N(C)CN3C`, the inhibition in vivo at 12.5 mg/kg in [6] was 20%; in assay [7], 13%. The values for the inhibition in vivo at 25 mg/kg in assay [8] and in assay [9] were 20% and 51%, respectively.

Regarding `CN1CN(C)c2nc3n(Cc4ccc(F)cc4)c(O)cc(=O)n3c2C1=O`, the values for the inhibition in vivo at 50 mg/kg in assay [1], in assay [14] and in assay [15] were 9%, 37% and 46%, respectively. Also, the inhibition in vivo at 12.5 mg/kg in assay [6] is 22%; in assay [7], 21%. Also, the inhibition in vivo at 25 mg/kg came to 36% in assay [12] and 24% in [13].

As a reminder, the pIC50 is the IC50 on a negative log10 scale, so that one unit is a factor of ten. In the case of `Cn1c(=O)c2[nH]cnc2n(C)c1=O` [AMINOPHYLLINE], the pIC50 in assay [16] is 4.52.

`CN1CN(C)c2nc3n(Cc4ccccc4)c(O)c(Cc4ccccc4)c(=O)n3c2C1=O`: the inhibition in vivo at 50 mg/kg was found to be 5% in assay [1], 46% in [2] and 63% in assay [3]. Also, the results for the inhibition in vivo at 25 mg/kg in assay [8] and in [9] were 34% and 49%, respectively.

With `CC(C)CCc1c(O)n(Cc2ccccc2)c2nc3c(n2c1=O)C(=O)N(C)CN3C`, the inhibition in vivo at 45 mg/kg came to 23% in assay [17] and 51% in assay [18].

In the case of `COc1ccc(Cn2c(O)c(CC=C(C)C)c(=O)n3c4c(nc23)N(C)CN(C)C4=O)cc1`, in assay [4], the 50% effective dose (ED50) was 14 mg/kg. Moreover, the inhibition in vivo at 12.5 mg/kg was 40% in assay [6] and 63% in assay [7]. The inhibition in vivo at 25 mg/kg came to 45% in assay [8] and 69% in assay [9].

Turning to `CN1CN(C)c2nc3n(Cc4ccccc4)c(O)c(CCO)c(=O)n3c2C1=O`, the inhibition in vivo at 50 mg/kg in assay [1] came to 8%.

Consider `CC(C)=CCSc1cc(=O)n2c3c(nc2n1Cc1ccccc1)N(C)CN(C)C3=O`, for which the inhibition in vivo at 25 mg/kg in [8] is -16%; in assay [9] it was 8%.

In the case of `CCCc1c(O)n(Cc2ccccc2)c2nc3c(n2c1=O)C(=O)N(C)CN3C`, the figures for the inhibition in vivo at 50 mg/kg in assay [1], in assay [2] and in [3] were 45%, 38% and 70%, respectively. Further, the inhibition in vivo at 12.5 mg/kg in assay [6] came to 16%; in assay [7], 38%. Also, the inhibition in vivo at 25 mg/kg in [8] is 24%; in [9], 65%.

In the case of `CCOC(=O)Cc1c(O)n(Cc2ccccc2)c2nc3c(n2c1=O)C(=O)N(C)CN3C`, in [1], the inhibition in vivo at 50 mg/kg came out at 14%. Besides, the inhibition in vivo at 25 mg/kg was 18% in [8] and 20% in assay [9].

For `CN1CN(C)c2nc3n(Cc4ccccc4)c(O)c(Sc4ccccc4)c(=O)n3c2C1=O`, the inhibition in vivo at 50 mg/kg in [2] came out at 15%; in [3] it was 23%.

In the case of `C#CCc1c(O)n(Cc2ccccc2)c2nc3c(n2c1=O)C(=O)N(C)CN3C`, the inhibition in vivo at 50 mg/kg was 6% in assay [1], 36% in assay [2] and 13% in [3]. For the same molecule, the values for the inhibition in vivo at 25 mg/kg in assay [8] and in assay [9] were 35% and 21%, respectively.

`Cc1c(O)n(Cc2ccccc2)c2nc3c(n2c1=O)C(=O)N(C)CN3C`: the inhibition in vivo at 50 mg/kg in assay [1] is 0%; in [2], 46%; in assay [3], 69%. Also, the inhibition in vivo at 12.5 mg/kg in assay [6] is 0%; in [7], 36%. Further, the values for the inhibition in vivo at 25 mg/kg in assay [8] and in [9] were 0% and 22%, respectively.

As for `CN1CN(C)c2nc3n(Cc4ccccc4)c(O)c(C4C=CCCC4)c(=O)n3c2C1=O` (configuration not stated), the figures for the inhibition in vivo at 50 mg/kg in [1], in [2] and in assay [3] were 16%, 13% and 13%, respectively. For the same molecule, the results for the inhibition in vivo at 12.5 mg/kg in assay [6] and in [7] were 9% and 6%, respectively. Besides, the figures for the inhibition in vivo at 25 mg/kg in [8] and in assay [9] were 12% and 15%, respectively.

As for `CSc1c(O)n(Cc2ccccc2)c2nc3c(n2c1=O)C(=O)N(C)CN3C`, the inhibition in vivo at 50 mg/kg in assay [1] amounted to 10%; in assay [2], 33%; in [3], 61%.
